Source: ChEMBL document CHEMBL3045713, “The fungicidal terpenoids and essential oil from Litsea cubeba in Tibet” (Molecules, 2010)

Assays:
Format in all cases: functional
Verticillium dahliae = assay: Fungicidal activity against Verticillium dahliae assessed as inhibition of mycelium growth at 272 uM at 25 +/- 0.5 degC
In short: (§1)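 Mycelium growth rate test. Test sample dissolved in acetone and mixed into potato dextrose agar at the stated concentration, then fungal mycelial cakes were placed on the plates. Acetone served as blank and carbendazim as positive control. Plates were incubated at 25 ± 0.5 °C until the blank grew completely. Colony diameters were then measured, and inhibitory ratio was calculated against the blank mean. Three replicates were run.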

Thanatephorus cucumeris [1] = assay: Fungicidal activity against Thanatephorus cucumeris assessed as inhibition of mycelium growth at 272 uM at 25 +/- 0.5 degC; in short: as §1
[2] = tested on: Colletotrichum gloeosporioides; assay: Fungicidal activity against Colletotrichum gloeosporioides assessed as inhibition of mycelium growth at 272 uM at 25 +/- 0.5 degC; in short: as §1
[3] = tested on: Colletotrichum lindemuthianum; assay: Fungicidal activity against Colletotrichum lindemuthianum assessed as inhibition of mycelium growth at 272 uM at 25 +/- 0.5 degC; in short: as §1
Fusarium graminearum [4] = assay: Fungicidal activity against Fusarium graminearum assessed as inhibition of mycelium growth at 272 uM at 25 +/- 0.5 degC; in short: as §1
Fusarium oxysporum [5] = assay: Fungicidal activity against Fusarium oxysporum assessed as inhibition of mycelium growth at 272 uM at 25 +/- 0.5 degC; in short: as §1
Alternaria alternata [6] = assay: Fungicidal activity against Alternaria alternata assessed as inhibition of mycelium growth at 272 uM at 25 +/- 0.5 degC; in short: as §1
Phytophthora infestans [7] = assay: Fungicidal activity against Phytophthora infestans assessed as inhibition of mycelium growth at 272 uM at 25 +/- 0.5 degC; in short: as §1
Sclerotinia sclerotiorum [8] = assay: Fungicidal activity against Sclerotinia sclerotiorum assessed as inhibition of mycelium growth at 272 uM at 25 +/- 0.5 degC; in short: as §1
Alternaria mali [9] = assay: Fungicidal activity against Alternaria mali assessed as inhibition of mycelium growth at 272 uM at 25 +/- 0.5 degC; in short: as §1
Fusarium verticillioides [10] = assay: Fungicidal activity against Fusarium verticillioides assessed as inhibition of mycelium growth at 272 uM at 25 +/- 0.5 degC; in short: as §1
Pseudocercospora musae [11] = assay: Fungicidal activity against Pseudocercospora musae assessed as inhibition of mycelium growth at 272 uM at 25 +/- 0.5 degC; in short: as §1
Botrytis cinerea [12] = assay: Fungicidal activity against Botryotinia fuckeliana assessed as inhibition of mycelium growth at 272 uM at 25 +/- 0.5 degC; in short: as §1
Botrytis cinerea [13] = assay: Fungicidal activity against Botryotinia fuckeliana assessed as inhibition of mycelium growth at 52 uM at 25 +/- 0.5 degC; in short: as §1
Thanatephorus cucumeris [14] = assay: Fungicidal activity against Thanatephorus cucumeris assessed as inhibition of mycelium growth at 52 uM at 25 +/- 0.5 degC; in short: as §1
Fusarium verticillioides [15] = assay: Fungicidal activity against Fusarium verticillioides assessed as inhibition of mycelium growth at 52 uM at 25 +/- 0.5 degC; in short: as §1
Alternaria mali [16] = assay: Fungicidal activity against Alternaria mali assessed as inhibition of mycelium growth at 52 uM at 25 +/- 0.5 degC; in short: as §1
Sclerotinia sclerotiorum [17] = assay: Fungicidal activity against Sclerotinia sclerotiorum assessed as inhibition of mycelium growth at 52 uM at 25 +/- 0.5 degC; in short: as §1
[18] = tested on: Colletotrichum gloeosporioides; assay: Fungicidal activity against Colletotrichum gloeosporioides assessed as inhibition of mycelium growth at 52 uM at 25 +/- 0.5 degC; in short: as §1
Phytophthora infestans [19] = assay: Fungicidal activity against Phytophthora infestans assessed as inhibition of mycelium growth at 52 uM at 25 +/- 0.5 degC; in short: as §1
Fusarium graminearum [20] = assay: Fungicidal activity against Fusarium graminearum assessed as inhibition of mycelium growth at 52 uM at 25 +/- 0.5 degC; in short: as §1
Fusarium oxysporum [21] = assay: Fungicidal activity against Fusarium oxysporum assessed as inhibition of mycelium growth at 52 uM at 25 +/- 0.5 degC; in short: as §1
Thanatephorus cucumeris [22] = assay: Fungicidal activity against Thanatephorus cucumeris assessed as inhibition of mycelium growth at 588 uM at 25 +/- 0.5 degC; in short: as §1
Pseudocercospora musae [23] = assay: Fungicidal activity against Pseudocercospora musae assessed as inhibition of mycelium growth at 588 uM at 25 +/- 0.5 degC; in short: as §1
Alternaria alternata [24] = assay: Fungicidal activity against Alternaria alternata assessed as inhibition of mycelium growth at 588 uM at 25 +/- 0.5 degC; in short: as §1
Fusarium oxysporum [25] = assay: Fungicidal activity against Fusarium oxysporum assessed as inhibition of mycelium growth at 588 uM at 25 +/- 0.5 degC; in short: as §1
Sclerotinia sclerotiorum [26] = assay: Fungicidal activity against Sclerotinia sclerotiorum assessed as inhibition of mycelium growth at 588 uM at 25 +/- 0.5 degC; in short: as §1
[27] = tested on: Botryosphaeria berengeriana; assay: Fungicidal activity against Botryosphaeria berengeriana assessed as inhibition of mycelium growth at 588 uM at 25 +/- 0.5 degC; in short: as §1
[28] = tested on: Colletotrichum gloeosporioides; assay: Fungicidal activity against Colletotrichum gloeosporioides assessed as inhibition of mycelium growth at 588 uM at 25 +/- 0.5 degC; in short: as §1

CC1=CC(=O)O[C@@H](C(C)(C)O)CC1
inhibition at 272 µM (Verticillium dahliae): 66.6% | inhibition at 272 µM (Thanatephorus cucumeris [1]): 80.2% | inhibition at 272 µM [2]: 71.1% | inhibition at 272 µM [3]: 62.3% | inhibition at 272 µM (Fusarium graminearum [4]): 73.8% | inhibition at 272 µM (Fusarium oxysporum [5]): 53.5% | inhibition at 272 µM (Alternaria alternata [6]): 70.9% | inhibition at 272 µM (Phytophthora infestans [7]): 66.4% | inhibition at 272 µM (Sclerotinia sclerotiorum [8]): 81.8% | inhibition at 272 µM (Alternaria mali [9]): 66% | inhibition at 272 µM (Fusarium verticillioides [10]): 55.6% | inhibition at 272 µM (Pseudocercospora musae [11]): 65.5% | inhibition at 272 µM (Botrytis cinerea [12]): 72%

COC(=O)Nc1nc2ccccc2[nH]1 [CARBENDAZIM]
inhibition at 52 µM (Botrytis cinerea [13]): 100% | inhibition at 52 µM (Thanatephorus cucumeris [14]): 100% | inhibition at 52 µM (Fusarium verticillioides [15]): 100% | inhibition at 52 µM (Alternaria mali [16]): 100% | inhibition at 52 µM (Sclerotinia sclerotiorum [17]): 100% | inhibition at 52 µM [18]: 100% | inhibition at 52 µM (Phytophthora infestans [19]): 100% | inhibition at 52 µM (Fusarium graminearum [20]): 100% | inhibition at 52 µM (Fusarium oxysporum [21]): 100%

C/C(=C\C=C\C(C)(C)O)C(=O)O [LITSEACUBEBIC ACID]
inhibition at 588 µM (Thanatephorus cucumeris [22]): 76.8% | inhibition at 588 µM (Pseudocercospora musae [23]): 78.9% | inhibition at 588 µM (Alternaria alternata [24]): 57.8% | inhibition at 588 µM (Fusarium oxysporum [25]): 56.7% | inhibition at 588 µM (Sclerotinia sclerotiorum [26]): 86.7% | inhibition at 588 µM [27]: 59.2% | inhibition at 588 µM [28]: 71.2%
